Laboratory results taken from ChEMBL document CHEMBL1909525, “Synthesis and anticonvulsant activity of novel 2,6-diketopiperazine derivatives. Part 1: perhydropyrrole[1,2-a]pyrazines” (Eur J Med Chem, 2011).
Active and inactive are the calls of the source. The rule behind the calls is not given here.

Tests used:
[1] = species: Rattus norvegicus; assay: Inhibition of voltage-gated sodium channel in Wistar rat cerebral prefrontal coronal slices assessed as decrease of […] current-induced current amplitude at 10 uM after 5 mins by whole cell voltage clamp method (reference value: 4.2%); set-up: scale not given: the % may be the effect or the level left
[2] = test system: Mus musculus; assay: Neurotoxicity in albino Carworth Farms No.1 mouse assessed as motor impairment at 100 mg/kg, ip after 0.5 hrs by rotarod test; format: toxicity, organism-based; set-up: dose 100 mg/kg, route intraperitoneal; details: in vivo
Summary of the method: (§1)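 Rotorod neurotoxicity in mice at 6 r.p.m. Compound given i.p. (30, 100, 300 mg/kg) in 0.5% methylcellulose; tested at 30 min and 4 h. Impairment is inability to keep equilibrium on the rod for a given time; scored as impaired/tested.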

[3] = test system: Mus musculus; assay: Anticonvulsant activity in albino Carworth Farms No.1 mouse assessed as protection against maximal electroshock-induced seizure at 30 mg/kg, ip after 0.5 hrs; format: functional, organism-based; set-up: dose 30 mg/kg
Summary of the method: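 Mouse MES test with compound given i.p. (30, 100 or 300 mg/kg) in 0.5% methylcellulose; tested at 0.5 and 4 h. Corneal stimulus of 50 mA at 60 Hz for 0.2 s, electrodes primed with 0.5% butacaine in 0.9% NaCl. Protection is abolition of hindlimb tonic extension; scored as protected/tested.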

[4] = test system: Mus musculus; assay: Anticonvulsant activity in albino Carworth Farms No.1 mouse assessed as protection against subcutaneous metrazol-induced seizure at 30 mg/kg, ip after 4 hrs; format: functional, organism-based; set-up: dose 30 mg/kg
Summary of the method: (§2)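 Mouse scMET test. Compound given i.p. (30, 100 or 300 mg/kg) in 0.5% methylcellulose. Pentylenetetrazole 85 mg/kg (CD97) given s.c. at 0.5 or 4 h, then mice observed for 30 min. Protection is absence of clonic spasms; scored as protected/tested.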

[5] = test system: Mus musculus; assay: Anticonvulsant activity in albino Carworth Farms No.1 mouse assessed as protection against subcutaneous metrazol-induced seizure at 100 mg/kg, ip after 0.5 hrs; format: functional, organism-based; set-up: dose 100 mg/kg; summary of the method: as §2
[6] = test system: Mus musculus; assay: Neurotoxicity in albino Carworth Farms No.1 mouse assessed as motor impairment at 300 mg/kg, ip after 4 hrs by rotarod test; format: toxicity, organism-based; set-up: dose 300 mg/kg, route intraperitoneal; details: in vivo; summary of the method: as §1

For `O=C1NC(=O)[C@@H]2CCCN2[C@H]1c1ccccc1`, the Activity [1] was 5.3%, the Activity [2] was “Non-toxic” and the Activity [3] was “inactive”. For the same compound, the Activity [4] was “inactive”, the Activity [5] was “inactive” and the Activity [6] was “Non-toxic”.
